Laboratory results taken from the array DNA melting data of Ke et al. (doi:10.1101/2024.01.08.574731).

What was measured:
[1] = folding enthalpy; higher = less favourable; fluorescence melt of hairpins on a sequencing array, two-state fit; details: sodium 0.088 M
In short: (§1)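 To match UV melts, fitted temperatures were raised by 9.35 °C. These fits were bootstrapped two-state models that gave melting temperature and folding enthalpy, combined by inverse variance over four replicates. The input was normalised Cy3 fluorescence of library hairpins with annealed Cy3 and quencher oligos on a sequenced MiSeq flow cell, imaged in 50 mM Na-HEPES pH 8.0, 25 mM NaCl in 2.5 °C steps up to 60 °C.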

[2] = melting temperature; fluorescence melt of hairpins on a sequencing array, two-state fit, raised by 9.35 °C to match UV melts; details: sodium 0.088 M
In short: as §1

Sequence	folding enthalpy [1] [kcal/mol]	Tm [2] [°C]
GATCAGATGCCTGATC ((((((....))))))	-23.8	48.4
GCCAGGCGAAAGCCGCGC ((..(((....)))..))	-18	58.4
GCGTACTCGAAAGAGCGC (((..(((....))))))	-28.6	47.8
GCGTAGCGAAAGCCACGC ((((.((....)).))))	-18.7	60.1
GATCATGGATATGATC ((((((....))))))	-37.9	54.1
GTCGAACGAAAGTTGGAC (((.(((....))).)))	-46.4	50.6
GGGTCGGGAAACCGACTC (.(((((....))))).)	-14.4	58.9
GCACAGCGAAAGCTTAGC ((..(((....)))..))	-10.9	31.8
GCGACACTTCGC ((((....))))	-26.7	52.1
GCGACGGCTCGC ((((....))))	-13.3	49.5
GAATCCGAAAGGAACTTC ((((((....)))..)))	-13.1	33.1
GATCATACCTATGATC ((((((....))))))	-41.5	48.6
GCAGGGCGAAAGCTCCGC ((.(.((....)).).))	-17.6	49.5
GAGTTCGGAAACGAACCC (.(((((....))))).)	-13.3	41.5
CGAACCGGAAACGGGTCG (((.(((....))).)))	-33.9	58.3
GATTGCGAAAGCACGATC ((((((....)))..)))	-7.93	28.7
GGGGCCGAAAGGCCGCCC ((((((....)))..)))	-9.69	56.9
GATCTGTACACAGATC ((((((....))))))	-37.4	54.6
TTGGAGAAATCCAA (((((....)))))	-11.1	35.5
GAAGTACCGAAAGGTTTC (((..(((....))))))	-9.64	27.2

Sequence	folding enthalpy [1] [kcal/mol]	Tm [2] [°C]
GCGATGAAAATCGC (((((....)))))	-31.7	61.6
GATCAAAAATTGATC ((((((...))))))	-29.7	37
GATCTCGCCTGAGATC ((((((....))))))	-36.8	54
GATCGCGTGGCGATC ((((((...))))))	-32.6	69
GCATACGAAAGTATGC ((((((....))))))	-35.3	67.9
GAATGGGCGAAAGCCTTC (((..(((....))))))	-6.79	32
GAGAATGCGAAAGCACTC (((..(((....))))))	-9.82	32
GATCCCTGGAGGGATC ((((((....))))))	-34.4	59.4
CGATCGGAAACGAGTCG ((((((....))).)))	-24.7	39.9
GATCTAATTCTAGATC ((((((....))))))	-29.9	37
GATCGAGGAAACTCGATC (((((((....)))))))	-44.5	62.7
GTCCTATCGAAAGATGAC (((..(((....))))))	-8.25	23.4
GCGAGTATCGC ((((...))))	-18.7	58.4
GCGAGAGGAAACTCCCGC (((.(((....))).)))	-35.5	48.5
GCTCGGCGAAAGCGAAGC (((..((....))..)))	-13.1	47.2
GATCAGATACTGATC ((((((...))))))	-34.2	50.6
GAGCTAGAAATAGCTC ((((((....))))))	-33.6	53.4
GTGTCGGGAAACTGACGC (.(((.(....).))).)	-24.5	45.5
GCTCACGAAAGTGTAAGC ((((((....)))..)))	-19	45.4
